The text below walks through data of PubChem BioAssay AID493238 (Broad Institute, 2011).

Molecules are shown by their SMILES. Values joined by “and” are separate entries in the source; they are usually repeats but may differ in a detail not shown here. Identical values can stand only once. Active and inactive are the calls of the source.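 Rule for the calls: active = VEGF mRNA rise whose fitted curve reaches 40% activation within the highest concentration tested on that sample; inactive = the rest, including effects opposite to expected.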 Bounds are passed on as bounds.

A short description of assay [1]: VEGF mRNA induction in U2OS cells, dose response, orthogonal assay for HIF pathway activator project, cell-based, RT-PCR, dry powder, set 2 (AID 493238). The conditions noted are these: U2OS VEGF mRNA induction, RT-PCR; at 38 µM (top of the series). The method, boiled down: (§1)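 Assay system: human U2OS osteosarcoma cells, endogenous VEGF-A mRNA; Quantity: 2,000 U2OS cells per well; Times: 24 h pre-growth at 37 °C, 24 h compound treatment; Detection: duplex TaqMan RT-qPCR (FAM VEGF-A, VIC beta-actin), 40 cycles, post-lysis; Doses: duplicate dose-response pinning.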

Assay [2] concerns U2OS VEGF mRNA induction, RT-PCR. The description is as above. The method, boiled down:
as §1

`O=C(Nc1nc(-c2ccccc2)cs1)c1cc(-c2ccccc2)on1`: in assay [1], the activation was -5.33% (inactive).

Take `O=C(Nc1ncc(-c2ccccc2)o1)c1cc(-c2ccccc2)on1`: the activation in assay [1] is -1.45% (inactive).

As for `O=C(Nc1nnc(-c2ccccc2)s1)c1cc(-c2ccccc2)on1`, the activation in assay [1] was -3.69% (inactive).

In the case of `Cc1cccc(Nc2nc(-c3ccccn3)nnc2-c2ccccc2)n1`, the AC40 in assay [2] was 2.98 µM. Turning to `COc1cccc(CNc2nc(-c3ccccn3)nnc2-c2ccccc2)c1`, in assay [2], the AC40 is 1.78 µM. On the same count and under the same terms, for `O=C(NCCCn1ccnc1)c1cc(-c2ccccc2)on1` the value was 10.7 µM; for `CC1CN(Cc2ccc(O)c3ncccc23)CC(C)O1` (configuration not stated), 9.15 µM; for `CC(C)(C)OC(=O)N1CCN(Cc2ccc(O)c3ncccc23)CC1`, 10.2 µM. Turning to `c1ccc(CNc2nc(-c3ccccn3)nnc2-c2ccccc2)cc1`, the AC40 in assay [2] is 1.6 µM. On to `N#CC1(c2ccccc2)CCN(Cc2ccc(O)c3ncccc23)CC1`, for which, in assay [2], the AC40 is 28.3 µM. On to `O=C(NCCN1CCOCC1)c1cc(-c2ccccc2)on1`, for which the AC40 in assay [2] was 28.8 µM. With `Cc1ccccc1CNC(=O)c1cc(-c2ccccc2)on1`, in assay [1], the activation was 35.3% (inactive). Regarding `Oc1ccc(CNC2Cc3ccccc3C2)c2cccnc12`, the AC40 in assay [2] was 10.7 µM.

Take `C[C@@H](Nc1nc(-c2ccccn2)nnc1-c1ccccc1)C1CCCCC1`: the AC40 in assay [2] was 0.571 µM. As to `O=C(c1cc(-c2ccccc2)on1)N1CCC(CO)CC1`, the activation in assay [1] is 9.68% (inactive).

As for `c1ccc(-c2nnc(-c3ccccn3)nc2Nc2cnc3ccccc3n2)cc1`, the AC40 in assay [2] is 1.1 µM. Regarding `Cc1ccccc1CNc1nc(-c2ccccn2)nnc1-c1ccccc1`, the AC40 in assay [2] is 1.02 µM. As for `O=C(NC1CCc2ccccc2C1)c1cc(-c2ccccc2)on1` (configuration not stated), the AC40 in assay [2] is > 38 µM (inactive). With `CC(C)(C)CCNC(=O)c1cc(-c2ccccc2)on1`, the AC40 in assay [2] was > 38 µM (inactive). On to `Cc1ccc(Nc2nc(-c3ccccn3)nnc2-c2ccccc2)cn1`, for which the AC40 in assay [2] is 6.12 µM. In the case of `c1ccc(-c2cccc(CNc3nc(-c4ccccn4)nnc3-c3ccccc3)c2)cc1`, the AC40 in assay [2] is 0.601 µM. The same measure, in the same setting: for `c1ccc(-c2nnc(-c3ccccn3)nc2Nc2nc3ccccc3s2)cc1` the value was 0.51 µM; for `c1ccc(-c2nnc(-c3ccccn3)nc2NCC2CC2)cc1`, 2.4 µM; for `O=C(NCCCN1CCOCC1)c1cc(-c2ccccc2)on1`, 23 µM. Still for that read-out and setting: the same measure for `Oc1ccc(CNC2CCc3ccccc32)c2cccnc12` (configuration not stated): 35.1 µM; for `c1ccc(-c2nnc(Nc3nc(-c4ccccn4)nnc3-c3ccccc3)s2)cc1`: 1.3 µM; for `CC(C)(C)c1ccc(CNc2nc(-c3ccccn3)nnc2-c2ccccc2)cc1`: 0.397 µM.

Turning to `COc1ccccc1N1CCN(Cc2ccc(O)c3ncccc23)CC1`, in assay [2], the AC40 was 0.519 µM. As to `Cc1ccc(NC(=O)c2cc(-c3ccccc3)on2)cn1`, in assay [1], the activation is 4.7% (inactive).

Regarding `c1ccc(-c2nnc(-c3ccccn3)nc2NCC2CCCCC2)cc1`, the AC40 in assay [2] was 1.3 µM. Same read-out and setting: for `Cc1cccc(CNc2nc(-c3ccccn3)nnc2-c2ccccc2)c1` the value was 1.45 µM; for `OCC1CCN(c2nc(-c3ccccn3)nnc2-c2ccccc2)CC1`, 10.5 µM. Regarding `Cn1c(NC(=O)c2cc(-c3ccccc3)on2)nc2ccccc21`, the activation in assay [1] is -9.2% (inactive). As for `Cn1c(-c2ccccc2)cnc1NC(=O)c1cc(-c2ccccc2)on1`, the AC40 in assay [2] was 35.2 µM. In the case of `Cc1ccc(CNc2nc(-c3ccccn3)nnc2-c2ccccc2)cc1C`, the AC40 in assay [2] was 0.772 µM. In the case of `c1ccc(-c2csc(Nc3nc(-c4ccccn4)nnc3-c3ccccc3)n2)cc1`, the AC40 in assay [2] was 0.597 µM. Take `c1ccc(-c2nnc(-c3ccccn3)nc2NCC2CCOCC2)cc1`: in assay [2], the AC40 is 7.58 µM.

On to `C=CCNc1nc(-c2ccccn2)nnc1-c1ccccc1`, for which, in assay [2], the AC40 was 4.47 µM. Turning to `O=C(Nc1ccc2ccccc2n1)c1cc(-c2ccccc2)on1`, the activation in assay [1] is 4.54% (inactive). On the same count and under the same terms, the same measure for `O=C(c1cc(-c2ccccc2)on1)N1CCC(N2CCCC2)CC1`: 13.9% (inactive). `c1ccc(-c2ccc(CNc3nc(-c4ccccn4)nnc3-c3ccccc3)cc2)cc1`: the AC40 in assay [2] is 0.303 µM. In the case of `CN(C)CCNC(=O)c1cc(-c2ccccc2)on1`, the activation in assay [1] was 5.67% (inactive).

Regarding `Cc1cccc(CNC(=O)c2cc(-c3ccccc3)on2)c1`, in assay [1], the activation was 8.64% (inactive). As to `O=C(Nc1ncc2ccccc2n1)c1cc(-c2ccccc2)on1`, the AC40 in assay [2] is 36.2 µM.

With `O=C(NCC1CCCCC1)c1cc(-c2ccccc2)on1`, the activation in assay [1] is -2.71% (inactive). For the molecule `CN1CCN(c2nc(-c3ccccn3)nnc2-c2ccccc2)CC1`, the AC40 in assay [2] was 5.95 µM.

For the molecule `Cc1ccc(CNC(=O)c2cc(-c3ccccc3)on2)cc1`, the activation in assay [1] was 8.66% (inactive). For `c1ccc(-c2nnc(-c3ccccn3)nc2N2CCN(c3ccncc3)CC2)cc1`, the AC40 in assay [2] is 2.12 µM. Regarding `OCC1CCN(Cc2ccc(O)c3ncccc23)CC1`, the AC40 in assay [2] is 3.56 µM. In the case of `CN1CCN(C(=O)c2cc(-c3ccccc3)on2)CC1`, the activation in assay [1] is 5.56% (inactive). With `c1ccc(-c2nnc(-c3ccccn3)nc2N2CCC(C3CCCCC3)C2)cc1` (configuration not stated), the AC40 in assay [2] is 0.843 µM. On to `c1ccc(CCNc2nc(-c3ccccn3)nnc2-c2ccccc2)cc1`, for which the AC40 in assay [2] was 4.92 µM. Regarding `c1ccc(-c2nnc(-c3ccccn3)nc2NCCCN2CCOCC2)cc1`, in assay [2], the AC40 is 6.5 µM. For `CN(C)c1nc(-c2ccccn2)nnc1-c1ccccc1`, the AC40 in assay [2] is 8.23 µM.

For `Clc1cccc(CNc2nc(-c3ccccn3)nnc2-c2ccccc2)c1`, the AC40 in assay [2] is 0.87 µM. As for `Oc1ccc(CN2CCC(Cc3ccccc3)CC2)c2cccnc12`, the AC40 in assay [2] is 6.76 µM. `O=C(NC1Cc2ccccc2C1)c1cc(-c2ccccc2)on1`: the activation in assay [1] was 2.5% (inactive). Regarding `c1ccc(-c2nnc(-c3ccccn3)nc2N2CCC(N3CCOCC3)CC2)cc1`, in assay [2], the AC40 is 6.52 µM. Regarding `c1ccc(-c2nnc(-c3ccccn3)nc2NCCc2ccccn2)cc1`, in assay [2], the AC40 was 5.54 µM. On the same count and under the same terms, the same measure for `C[C@@H](Nc1nc(-c2ccccn2)nnc1-c1ccccc1)c1ccccc1`: 2.22 µM; for `C[C@H](Nc1nc(-c2ccccn2)nnc1-c1ccccc1)C1CCCCC1`: 1.39 µM.

`CC(C)(C)CCNc1nc(-c2ccccn2)nnc1-c1ccccc1`: the AC40 in assay [2] is 0.768 µM and 0.974 µM. As for `Cc1ccc(CNc2nc(-c3ccccn3)nnc2-c2ccccc2)cc1`, the AC40 in assay [2] is 0.892 µM. As for `Oc1ccc(CN2CCc3ccccc3C2)c2cccnc12`, the AC40 in assay [2] is 5.31 µM and 5.35 µM. As for `c1ccc(-c2nnc(-c3ccccn3)nc2NCc2cccnc2)cc1`, the AC40 in assay [2] is 2.84 µM. For the molecule `O=C(NCc1ccccc1)c1cc(-c2ccccc2)on1`, the activation in assay [1] is -10.1% (inactive). Consider `c1ccc(-c2nnc(-c3ccccn3)nc2NCc2ccccn2)cc1`, for which the AC40 in assay [2] was 4.53 µM.

Take `O=C(c1cc(-c2ccccc2)on1)N1CCc2cccnc21`: the activation in assay [1] is 5.33% (inactive). For `O=C(Nc1nc2ccccc2s1)c1cc(-c2ccccc2)on1`, in assay [1], the activation is 18.7% (inactive). Consider `CC(Nc1nc(-c2ccccn2)nnc1-c1ccccc1)c1ccccc1` (configuration not stated), for which the AC40 in assay [2] was 1.37 µM. For the molecule `O=C(c1cc(-c2ccccc2)on1)N1CCC(N2CCOCC2)CC1`, the activation in assay [1] is 2.34% (inactive). Still for that read-out and setting: the same measure for `O=C(NCCN1CCCCC1)c1cc(-c2ccccc2)on1`: -5.63% (inactive).

Take `c1ccc(-c2nnc(-c3ccccn3)nc2N2CCC(c3ccccc3)C2)cc1` (configuration not stated): in assay [2], the AC40 was 1.52 µM.

Take `c1ccc(-c2nnc(-c3ccccn3)nc2NCCN2CCOCC2)cc1`: in assay [2], the AC40 is 8.15 µM. Consider `O=C(Nc1cn2ccccc2n1)c1cc(-c2ccccc2)on1`, for which the AC40 in assay [2] is 18.6 µM. Turning to `O=C(c1cc(-c2ccccc2)on1)N1CCN(c2ccncc2)CC1`, in assay [2], the AC40 is > 38 µM (inactive). For `O=C(Nc1cnc2ccccc2c1)c1cc(-c2ccccc2)on1`, in assay [1], the activation is -1.59% (inactive). In the case of `O=C(NCC1CC1)c1cc(-c2ccccc2)on1`, in assay [2], the AC40 was 17.2 µM. In the case of `Cc1cccc(NC(=O)c2cc(-c3ccccc3)on2)n1`, in assay [1], the activation is 16.6% (inactive). In the case of `CCCCNC(=O)c1cc(-c2ccccc2)on1`, the AC40 in assay [2] was 14.6 µM. As for `OCCCNc1nc(-c2ccccn2)nnc1-c1ccccc1`, the AC40 in assay [2] was 8.34 µM. As for `O=C(NCCCCO)c1cc(-c2ccccc2)on1`, the AC40 in assay [2] was 5.01 µM. As to `COc1ccc(CNc2nc(-c3ccccn3)nnc2-c2ccccc2)cc1`, the AC40 in assay [2] was 1.92 µM. Still for that read-out and setting: the same measure for `Oc1ccc(CN2CCC3CCCCC3C2)c2cccnc12` (configuration not stated): 3.2 µM; for `Cn1c(-c2ccccc2)cnc1Nc1nc(-c2ccccn2)nnc1-c1ccccc1`: 3.33 µM. For the molecule `c1ccc(-c2cnc(Nc3nc(-c4ccccn4)nnc3-c3ccccc3)s2)cc1`, the AC40 in assay [2] was 0.4 µM. Consider `O=C(NCCCO)c1cc(-c2ccccc2)on1`, for which, in assay [2], the AC40 is 11.5 µM.
